What all share (assay type): cell-based
The test system of data set [1] is Salmonella typhimurium TA1535. Briefly: Cytotoxicity in liquid medium. The following applies: mean ± SEM. In a few lines:
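TA1535 was grown in broth microdilution with test compound at 25, 50 or 100 µM. Viability was expressed as % of untreated control (mean ± SEM), triplicate.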

In data set [2] the test system is Salmonella typhimurium TA1535. Nature of the data set: Ames Salmonella/microsomal mutagenicity assay. The following applies: presence of S9 mix, spontaneous 67.0±6.1.
In data set [3] the test system is Salmonella typhimurium TA1535. Briefly: Antimutagenicity assay against sodium azide. The following applies: for NaN3 mutagenicity (revertant colonies/plate; mean ± SEM): NaN3 2 μg/plate, spontaneous 29.3±5.3. Put shortly: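 TA1535 was exposed to test compound at 10 or 20 µM with NaN₃ (2 µg/plate) in two schemes. In pre-exposure, compound and bacteria were shaken 30 min at 37°C before mutagen was added. In co-exposure, bacteria, mutagen and compound were incubated together 30 min at 37°C. Cells were then plated on minimal glucose agar, and revertants counted at 48 h, in triplicate. Mutant frequency = mutant colonies/viable colonies.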

The test system of data set [4] is Salmonella typhimurium TA1535. Nature of the data set: Antimutagenicity assay against benzo[a]pyrene with S9 mix. The following applies: for B[a]P mutagenicity (revertant colonies/plate; mean ± SEM): B[a]P 20 μM + S9 mix, spontaneous 105.0±13.1; for Mutant frequency (benzo[a]pyrene): mutant colonies/viable colonies.
The mark [5] stands for this setting: co-exposure, 10 μM, mutant colonies/viable colonies.
The mark [6] stands for this setting: co-exposure, 20 μM, mutant colonies/viable colonies.
Setting [7] is: pre-exposure, 10 μM, mutant colonies/viable colonies.
Setting [8] is: pre-exposure, 20 μM, mutant colonies/viable colonies.

Consider six molecules from PMC4109633 (Drug Design, Development and Therapy, 2014).

Molecules are shown by their SMILES. Marks after values point to notes of the source that are not given here.

Consider `Cl.N=C(N)c1ccc(-c2ccc(-c3cccs3)o2)cc1F` [Compound 5d, 2-Fluoro-4-(5-(thiophen-2-yl)furan-2-yl)benzamidine hydrochloride salt], for which the “Viability at fluoroarylbichalcophene concentrations (% of control)” value (“Viability … (% of control)” for short) is listed as 105.7±4.6 % of control in data set [1] (25 μM), 65.3±3.9 ^a % of control in data set [1] (50 μM) and 49.3±3.8 ^a % of control in data set [1] (100 μM). For the same molecule, the figures for the “Fluoroarylbichalcophene mutagenicity (revertant colonies/plate; mean ± SEM)” value in data set [2] (10 μM) and in data set [2] (20 μM) were 65.0±7.0 revertant colonies/plate and 67.7±6.0 revertant colonies/plate, respectively. Further, the “NaN3 mutagenicity (revertant colonies/plate; mean ± SEM)” value worked out at 43.3±6.8 revertant colonies/plate in data set [3] (co-exposure, 10 μM); 20.0±1.0 revertant colonies/plate in data set [3] (co-exposure, 20 μM); 65.0±5.0 revertant colonies/plate in data set [3] (pre-exposure, 10 μM); 44.3±4.5 revertant colonies/plate in data set [3] (pre-exposure, 20 μM). Moreover, the “Mutant frequency (sodium azide)” value in data set [3] (setting [5]) is reported as 0.76; in data set [3] (setting [6]), 0.40; in data set [3] (setting [7]), 1.14; in data set [3] (setting [8]), 0.88. The “B[a]P mutagenicity (revertant colonies/plate; mean ± SEM)” value in data set [4] (co-exposure, 10 μM) is 109.7±8.3 revertant colonies/plate; in data set [4] (co-exposure, 20 μM), 101.0±6.0 revertant colonies/plate; in data set [4] (pre-exposure, 10 μM), 261.0±8.5 revertant colonies/plate; in data set [4] (pre-exposure, 20 μM), 216.7±14.3 revertant colonies/plate. Also, the “Mutant frequency (benzo[a]pyrene)” value amounted to 4.19 in data set [4] (pre-exposure, 10 μM) and 3.28 in data set [4] (pre-exposure, 20 μM).

Consider `N#Cc1ccc(-c2ccc(-c3ccco3)o2)c(F)c1` [Compound 4a, 4-(2,2′-Bifuran-5-yl)-3-fluorobenzonitrile], for which the “Viability … (% of control)” value in data set [1] (25 μM) is 100.0±8.5 % of control; in data set [1] (50 μM), 66.3±5.6 ^a % of control; in data set [1] (100 μM), 45.7±3.5 ^a % of control. Also, the “Fluoroarylbichalcophene mutagenicity (revertant colonies/plate; mean ± SEM)” value in data set [2] (10 μM) is 63.3±5.5 revertant colonies/plate; in data set [2] (20 μM) it was 69.7±7.0 revertant colonies/plate. Also, the “NaN3 mutagenicity (revertant colonies/plate; mean ± SEM)” value amounted to 75.0±2.3 revertant colonies/plate in data set [3] (co-exposure, 10 μM); 34.3±4.9 revertant colonies/plate in data set [3] (co-exposure, 20 μM); 47.7±6.5 revertant colonies/plate in data set [3] (pre-exposure, 10 μM); 26.0±5.5 revertant colonies/plate in data set [3] (pre-exposure, 20 μM). For the same molecule, the “Mutant frequency (sodium azide)” value in data set [3] (setting [6]) came to 0.69; in data set [3] (setting [7]), 0.99; in data set [3] (setting [8]) it was 0.52. In addition, the “B[a]P mutagenicity (revertant colonies/plate; mean ± SEM)” value in data set [4] (co-exposure, 10 μM) is reported as 270.0±19.0 revertant colonies/plate; in data set [4] (co-exposure, 20 μM) it was 268.0±16.6 revertant colonies/plate; in data set [4] (pre-exposure, 10 μM), 267.0±11.0 revertant colonies/plate; in data set [4] (pre-exposure, 20 μM), 267.7±13.0 revertant colonies/plate. Also, the “Mutant frequency (benzo[a]pyrene)” value in data set [4] (co-exposure, 10 μM) turned out to be 4.08; in data set [4] (co-exposure, 20 μM), 4.14; in data set [4] (pre-exposure, 10 μM), 4.04; in data set [4] (pre-exposure, 20 μM), 4.14.

For the molecule `Cl.N=C(N)c1ccc(-c2ccc(-c3ccco3)o2)c(F)c1` [Compound 5a, 4-(2,2′-Bifuran-5-yl)-3-fluorobenzamidine hydrochloride salt], the “Viability … (% of control)” value in data set [1] (25 μM) is recorded as 102.3±10.2 % of control; in data set [1] (50 μM) it was 63.3±9.0 ^a % of control; in data set [1] (100 μM), 32.7±2.7 ^a % of control. For the same molecule, the results for the “Fluoroarylbichalcophene mutagenicity (revertant colonies/plate; mean ± SEM)” value in data set [2] (10 μM) and in data set [2] (20 μM) were 61.0±4.8 revertant colonies/plate and 65.7±5.8 revertant colonies/plate, respectively. Moreover, the “NaN3 mutagenicity (revertant colonies/plate; mean ± SEM)” value was 73.3±4.1 revertant colonies/plate in data set [3] (co-exposure, 10 μM); 39.0±8.1 revertant colonies/plate in data set [3] (co-exposure, 20 μM); 57.7±11.0 revertant colonies/plate in data set [3] (pre-exposure, 10 μM); 22.3±2.1 revertant colonies/plate in data set [3] (pre-exposure, 20 μM). Also, the results for the “Mutant frequency (sodium azide)” value in data set [3] (setting [6]) and in data set [3] (setting [8]) were 0.76 and 0.44, respectively. Besides, the “B[a]P mutagenicity (revertant colonies/plate; mean ± SEM)” value was determined as 102.0±12.1 revertant colonies/plate in data set [4] (co-exposure, 10 μM); 98.3±9.5 revertant colonies/plate in data set [4] (co-exposure, 20 μM); 209.7±10.3 revertant colonies/plate in data set [4] (pre-exposure, 10 μM); 201.0±11.0 revertant colonies/plate in data set [4] (pre-exposure, 20 μM). The “Mutant frequency (benzo[a]pyrene)” value in data set [4] (co-exposure, 20 μM) came to 1.65; in data set [4] (pre-exposure, 10 μM), 3.26; in data set [4] (pre-exposure, 20 μM), 3.37.

For `Cl.N=C(N)c1ccc(-c2ccc(-c3ccco3)o2)cc1F` [Compound 5b, 4-(2,2′-Bifuran-5-yl)-2-fluorobenzamidine hydrochloride salt], the “Viability … (% of control)” value in data set [1] (25 μM) was 101.7±11.3 % of control; in data set [1] (50 μM) it was 62.0±5.5 ^a % of control; in data set [1] (100 μM), 36.7±2.8 ^a % of control. Also, the “Fluoroarylbichalcophene mutagenicity (revertant colonies/plate; mean ± SEM)” value in data set [2] (10 μM) was 68.7±4.0 revertant colonies/plate; in data set [2] (20 μM), 65.0±4.9 revertant colonies/plate. Further, the “NaN3 mutagenicity (revertant colonies/plate; mean ± SEM)” value in data set [3] (co-exposure, 10 μM) was determined as 26.0±2.0 revertant colonies/plate; in data set [3] (co-exposure, 20 μM), 21.7±2.5 revertant colonies/plate; in data set [3] (pre-exposure, 10 μM) it was 126.7±11.2 revertant colonies/plate; in data set [3] (pre-exposure, 20 μM), 40.3±6.5 revertant colonies/plate. Also, the “Mutant frequency (sodium azide)” value stood at 0.50 in data set [3] (setting [5]), 0.43 in data set [3] (setting [6]), 2.45 in data set [3] (setting [7]) and 0.79 in data set [3] (setting [8]). Besides, in data set [3] (pre-exposure, only at 20 μM), the “Antimutagenic potential against NaN3” value is “strong (40% or more reduction means strong antimutagenic activity)”. The “B[a]P mutagenicity (revertant colonies/plate; mean ± SEM)” value in data set [4] (co-exposure, 10 μM) amounted to 213.7±15.8 revertant colonies/plate; in data set [4] (co-exposure, 20 μM), 166.0±6.6 revertant colonies/plate; in data set [4] (pre-exposure, 10 μM), 178.0±8.2 revertant colonies/plate; in data set [4] (pre-exposure, 20 μM), 163.0±7.9 revertant colonies/plate. Besides, the “Mutant frequency (benzo[a]pyrene)” value in data set [4] (co-exposure, 10 μM) is listed as 3.38; in data set [4] (co-exposure, 20 μM) it was 2.58; in data set [4] (pre-exposure, 10 μM) it was 2.81; in data set [4] (pre-exposure, 20 μM), 2.53.

Consider `N#Cc1ccc(-c2ccc(-c3cccs3)o2)cc1F` [Compound 4d, 2-Fluoro-4-(5-(thiophen-2-yl)furan-2-yl)benzonitrile], for which the “Viability … (% of control)” value in data set [1] (25 μM) is recorded as 71.7±5.0 % of control; in data set [1] (50 μM), 59.7±4.7 ^a % of control; in data set [1] (100 μM), 3.0±0.2 ^a % of control. Besides, the “Fluoroarylbichalcophene mutagenicity (revertant colonies/plate; mean ± SEM)” value stood at 68.7±6.0 revertant colonies/plate in data set [2] (10 μM) and 67.7±6.1 revertant colonies/plate in data set [2] (20 μM). In addition, the “NaN3 mutagenicity (revertant colonies/plate; mean ± SEM)” value amounted to 47.7±2.7 revertant colonies/plate in data set [3] (co-exposure, 10 μM); 49.7±6.4 revertant colonies/plate in data set [3] (co-exposure, 20 μM); 36.0±2.7 revertant colonies/plate in data set [3] (pre-exposure, 10 μM); 29.7±4.0 revertant colonies/plate in data set [3] (pre-exposure, 20 μM). In addition, the “Mutant frequency (sodium azide)” value in data set [3] (setting [5]) is on record as 0.92; in data set [3] (setting [6]), 0.94; in data set [3] (setting [7]) it was 0.69; in data set [3] (setting [8]) it was 0.56. Besides, the “B[a]P mutagenicity (revertant colonies/plate; mean ± SEM)” value in data set [4] (co-exposure, 10 μM) is 287.7±16.0 revertant colonies/plate; in data set [4] (co-exposure, 20 μM), 204.0±5.3 revertant colonies/plate; in data set [4] (pre-exposure, 10 μM), 271.0±16.5 revertant colonies/plate; in data set [4] (pre-exposure, 20 μM), 271.0±12.2 revertant colonies/plate. The “Mutant frequency (benzo[a]pyrene)” value in data set [4] (co-exposure, 10 μM) worked out at 4.38; in data set [4] (co-exposure, 20 μM), 3.29; in data set [4] (pre-exposure, 10 μM), 4.12; in data set [4] (pre-exposure, 20 μM), 4.37. Also, in data set [4] (co-exposure, low concentration investigated), the “Antimutagenic potential against B[a]P” value was “no significant activity”.

For the molecule `[N-]=[N+]=[N-].[Na+]` [NaN3, sodium azide, reference compound], the “Mutant frequency, NaN3 alone” value in data set [3] (NaN3 without fluoroarylbichalcophene, mutant colonies/viable colonies) is 2.65 (100).
